Data taken from article PMC3580179 (Biopharmaceutics & drug disposition, 2010).
Values joined by “and” are separate entries in the source; they are usually repeats but may differ in a detail not shown here. Equal values may be shown once. Read-outs that look alike come from different tables or passages of the source. Marks after values point to notes of the source that are not given here.

How the values were obtained:
[1] = Pharmacokinetics after oral administration to rats; format: in vivo, male Sprague-Dawley rats; conditions: rat; for Cmax / AUC(0-inf) / MRT / half-life: male, Sprague-Dawley, po
[2] = Pharmacokinetics after intravenous administration to rats; format: in vivo, male Sprague-Dawley rats; conditions: rat; for MRT / Vd / clearance / half-life / AUC(0-inf): male, Sprague-Dawley; for AUC(0-inf): AUC0-∞
Outline: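 Male Sprague-Dawley rats (250–300 g) with jugular vein cannulae, fed antioxidant-free AIN-76A diet and acclimatized 3 days. Single i.v. dose of 10 or 20 mg/kg via cannula in Cremophor EL/tween-80/ethanol/water (2:1:1:6). Blood (200 μL) sampled from 2 min to 36 h; plasma stored at −80°C and assayed by HPLC-UV. Non-compartmental analysis: log-linear trapezoidal AUC, CL = Dose/AUC0-∞, MRT = AUMC0-∞/AUC0-∞.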

[3] = format: in vivo, Nrf2 knockout C57BL/6J (−/−) mice; conditions: for AUC0-∞ /Dose: Nrf2(−/−) mice; for AUC, folds increase: Nrf2(−/−) vs Nrf2(+/+) mice; for AUC / Cmax / MRT / Tmax / half-life: male, C57BL/6J, mouse, plasma
Outline: (§1)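 Age-matched male C57BL/6J mice, Nrf2 (+/+) or (−/−), 10–15 weeks old, on AIN-76A diet from 3 days before dosing. Dosed 500 mg/kg by oral gavage after an overnight fast, or 100 mg/kg i.p.; vehicle Cremophor EL/tween-80/ethanol/water (2:1:1:6). Composite sampling by heart puncture from 2 min (i.p. only) or 7.5 min to 36 h, three mice per time point. Non-compartmental analysis; t1/2 = ln2/kel from terminal slope.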

[4] = format: in vivo, Nrf2 wild type C57BL/6J (+/+) mice; conditions: for AUC / Cmax / MRT / Tmax: male, C57BL/6J, mouse, plasma
Outline: as §1

Blood cell partitioning = format: in vitro ADME; conditions: rat, fresh pooled rat blood
Outline: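 Fresh pooled rat blood spiked 1:100 with test compound in methanol (final 10 μg/mL). Incubated 2 h at 37°C in a shaking water bath. Plasma separated at once by centrifugation and assayed by HPLC-UV to give the blood-to-plasma concentration ratio (CB/CP). Run in triplicate.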

[5] = p.o. 250 mg/kg, regular emulsion

O=C(CC(=O)c1ccccc1)c1ccccc1 [DBM, 1,3-Diphenyl-1,3-propanedione]
Cmax ([1]; in vivo, 250 mg/kg): 2.88 ± 0.74 µg/mL
AUC(0-inf) ([1]; plasma, 10 mg/kg): 2.25 ± 0.33 µg·h/mL
Cmax ([1]; plasma, 10 mg/kg): 0.34 ± 0.04 µg/mL
MRT ([1]; plasma, 10 mg/kg): 7.6 ± 2.3 h
half-life ([1]; plasma, 10 mg/kg): 11 ± 3 h
AUC(0-inf) ([1]; plasma, 50 mg/kg): 9.46 ± 1.62 µg·h/mL
Cmax ([1]; plasma, 50 mg/kg): 1.5 ± 0.41 µg/mL
MRT ([1]; plasma, 50 mg/kg): 9.4 ± 2 h
half-life ([1]; plasma, 50 mg/kg): 9.3 ± 2 h
AUC(0-inf) ([1]; plasma, 250 mg/kg): 30.4 ± 6.89 µg·h/mL
Cmax ([1]; plasma, 250 mg/kg): 3.02 ± 0.66 µg/mL
MRT ([1]; plasma, 250 mg/kg): 12 ± 4.3 h
half-life ([1]; plasma, 250 mg/kg): 11 ± 8 h
AUC0-∞ /Dose ([1]; p.o. 10 mg/kg, regular emulsion): 0.225 ± 0.033 (μg·h/mL)/(mg/kg)
Ka (absorption rate constant) ([1]; p.o. 50 mg/kg, regular emulsion, Gastroplus three-compartment fitting): 0.029 ± 0.046 h⁻¹
AUC0-∞ /Dose [1, 5]: 0.122 ± 0.027 ^a (μg·h/mL)/(mg/kg)
fraction absorbed in GIT (deconvolution analysis) [1, 5]: 10.8%
Tmax ([1]; p.o. 250 mg/kg, regular emulsion, 250 mg/kg): 4.0 ± 2.0 h
MRT ([2]; plasma, iv, 10 mg/kg): 10.4 ± 3.33 h
Vd ([2]; plasma, iv, 10 mg/kg): 6.75 ± 1.85 L/kg
clearance ([2]; plasma, iv, 10 mg/kg): 0.71 L/h/kg
half-life ([2]; plasma, iv, 10 mg/kg): 14.4 ± 5 h
AUC(0-inf) ([2]; plasma, iv, 10 mg/kg, i.v. 10 mg/kg): 16.5 ± 7.85 µg·h/mL
MRT ([2]; plasma, iv, 20 mg/kg): 10.2 ± 6.1 h
Vd ([2]; plasma, iv, 20 mg/kg): 7.35 ± 4.26 L/kg
clearance ([2]; plasma, iv, 20 mg/kg): 0.72 L/h/kg
half-life ([2]; plasma, iv, 20 mg/kg): 12 ± 5.34 h
AUC(0-inf) ([2]; plasma, iv, 20 mg/kg, i.v. 20 mg/kg): 27.9 ± 2.4 µg·h/mL
clearance ([2]; whole blood, intravenous, 10 mg/kg): ~0.762 L/h/kg
AUC0-∞ /Dose ([2]; i.v. 10 mg/kg, 10 mg/kg): 1.65 (μg·h/mL)/(mg/kg) and 1.65 ± 0.79 (μg·h/mL)/(mg/kg)
AUC0-∞ ([2]; i.v. 20 mg/kg, 20 mg/kg): 28.0 ± 2.40 µg·h/mL
AUC0-∞ /Dose ([2]; i.v. 20 mg/kg, 20 mg/kg): 1.40 (μg·h/mL)/(mg/kg) and 1.40 ± 0.12 (μg·h/mL)/(mg/kg)
AUC0-∞ /Dose ([3]; i.p. 100 mg/kg): 0.221 (μg·h/mL)/(mg/kg)
AUC0-∞ /Dose ([3]; p.o. 500 mg/kg): 0.171 (μg·h/mL)/(mg/kg)
AUC, folds increase ([3]; i.p. 100 mg/kg): 2.3 fold
AUC, folds increase ([3]; p.o. 500 mg/kg): 1.3 fold
apparent terminal half-life, fold increase ([3]; Nrf2 knockout vs wild type mice, i.p. 100 mg/kg): 2 fold
AUC ([3]; ip, 100 mg/kg): 22.1 µg·h/mL
Cmax ([3]; ip, 100 mg/kg): 6.86 µg/mL
MRT ([3]; ip, 100 mg/kg): 5.15 h
Tmax ([3]; ip, 100 mg/kg): 0.25 h
half-life ([3]; ip, 100 mg/kg): 5.04 h
AUC ([3]; po, 500 mg/kg): 85.6 µg·h/mL
Cmax ([3]; po, 500 mg/kg): 17.4 µg/mL
MRT ([3]; po, 500 mg/kg): 6.36 h
Tmax ([3]; po, 500 mg/kg): 0.25 h
half-life ([3]; po, 500 mg/kg): 8.52 h
AUC0-∞ /Dose ([4]; Nrf2(+/+) mice, i.p. 100 mg/kg): 0.096 (μg·h/mL)/(mg/kg)
AUC0-∞ /Dose ([4]; Nrf2(+/+) mice, p.o. 500 mg/kg): 0.129 (μg·h/mL)/(mg/kg)
Apparent terminal t1/2 ([4]; Nrf2(+/+) mice, p.o. 500 mg/kg, 500 mg/kg): 6.09 h
AUC ([4]; ip, 100 mg/kg): 9.62 µg·h/mL
Cmax ([4]; ip, 100 mg/kg): 4.56 µg/mL
MRT ([4]; ip, 100 mg/kg): 2.76 h
Tmax ([4]; ip, 100 mg/kg): 0.25 h
AUC ([4]; po, 500 mg/kg): 64.6 µg·h/mL
Cmax ([4]; po, 500 mg/kg): 23.2 µg/mL
MRT ([4]; po, 500 mg/kg): 4.73 h
Tmax ([4]; po, 500 mg/kg): 0.25 h
peak plasma concentration ([4]; mice, i.p. 100 mg/kg, genotype not given, context Nrf2(+/+)): 20.4 µM
blood plasma ratio at 2 h, 10 μg/mL (Blood cell partitioning): 0.93 ± 0.19
